{"data": "Experimental data gathered from unrelated publications", "target": "cAMP-dependent protein kinase catalytic subunit PRKX (PRKX, Homo sapiens, UniProt P51817)", "Sequence (P51817 1-358, as in one of the studies)": "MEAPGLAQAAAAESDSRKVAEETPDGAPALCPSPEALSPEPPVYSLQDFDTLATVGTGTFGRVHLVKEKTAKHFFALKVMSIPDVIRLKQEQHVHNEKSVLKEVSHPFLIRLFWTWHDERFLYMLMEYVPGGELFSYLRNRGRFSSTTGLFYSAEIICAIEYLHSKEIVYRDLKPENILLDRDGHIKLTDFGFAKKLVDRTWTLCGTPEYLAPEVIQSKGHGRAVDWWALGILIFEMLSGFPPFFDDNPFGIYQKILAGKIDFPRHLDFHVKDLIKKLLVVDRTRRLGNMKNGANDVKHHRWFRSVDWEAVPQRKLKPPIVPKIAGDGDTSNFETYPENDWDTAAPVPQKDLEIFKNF", "note": "Compare with care: the assays were run in different laboratories."}
{"Compound": "Cc1cc(NC(=O)c2cccc3cc(-c4cccc5[nH]nc(N)c45)ccc23)ccc1F", "observed": "enzyme activity", "action": "inhibitor", "concentration": "0.1 µM", "quantity": "activity vs control", "result": "101%"}
{"Compound": "Cc1ccc(C(=O)Nc2ccc(CN3CCN(C)CC3)c(C(F)(F)F)c2)cc1C#Cc1cnc2cccnn12", "observed": "enzyme activity", "concentration": "23.5 nM", "quantity": "remaining activity", "result": "77%"}
{"Compound": "Nc1ncnc2occ(-c3ccc(NC(=O)Nc4cc(C(F)(F)F)ccc4F)cc3)c12", "observed": "cell-free assay", "action": "inhibitor", "concentration": "20 µM", "quantity": "remaining signal", "result": "74%"}
{"Compound": "CCOc1cc(-c2nncn2C)ccc1Nc1ncc2cc(C)nc(NCC(C)(C)C)c2n1", "observed": "enzyme activity", "action": "inhibitor", "technique": "FRET", "concentration": "1 µM", "quantity": "inhibition", "result": "< 15%"}
{"Compound": "N#Cc1ccc(Nc2ccc3[nH]c(=O)[nH]c3c2)c(Cl)c1", "observed": "cell-free assay", "technique": "competition with immobilised ligand", "concentration": "1 µM", "quantity": "remaining binding", "result": "100%"}
{"Compound": "CCN(CC)CCNC(=O)c1c(C)[nH]c(/C=C2\\C(=O)Nc3ccc(F)cc32)c1C", "observed": "enzyme activity", "action": "inhibitor", "concentration": "0.3 µM", "quantity": "inhibition", "result": "1%"}
{"Compound": "C[C@H](c1cccc(C#N)c1)n1cc(Cl)cc(C(N)=O)c1=N", "observed": "cell-free assay", "technique": "competition with immobilised ligand", "concentration": "1 µM", "quantity": "remaining binding", "result": "100%"}
{"Compound": "CCCS(=O)(=O)Nc1ccc(F)c(C(=O)c2c[nH]c3ncc(-c4ccc(Cl)cc4)cc23)c1F", "observed": "enzyme activity", "action": "inhibitor", "concentration": "1 µM", "quantity": "inhibition", "result": "< 10%"}
{"Compound": "CCS(=O)(=O)c1cc2cc(C[C@@](O)(CC(C)(C)c3ccc(F)cc3C(N)=O)C(F)(F)F)[nH]c2cn1", "observed": "cell-free assay", "technique": "competition with immobilised ligand", "concentration": "1 µM", "quantity": "remaining binding", "result": "77%"}
{"Compound": "Cc1sc(C(=O)NC2COC2)cc1-n1cc(NC(=O)Nc2c(F)cccc2Cl)cn1", "observed": "enzyme activity", "action": "inhibitor", "concentration": "10 µM", "quantity": "remaining activity", "result": "87.5%"}
{"Compound": "N#CCCc1ccc2c(c1)-c1[nH]c3ccc([N+](=O)[O-])cc3c1CC(=O)N2", "observed": "cell-free assay", "concentration": "0.5 µM", "quantity": "remaining signal", "result": "78.4%"}
{"Compound": "COc1cc2ncnc(Nc3ccc(Oc4ccccc4)c(C)c3C)c2cc1OC", "observed": "enzyme activity", "action": "inhibitor", "concentration": "1 µM", "quantity": "inhibition", "result": "-12%"}
{"Compound": "CCCOc1ccc(OC)c(F)c1C(=O)c1ccc(C(=O)N[C@@H]2CNC[C@H]2NC(=O)c2ccc3[nH]ncc3c2)cc1", "observed": "enzyme activity", "action": "inhibitor", "concentration": "0.5 µM", "quantity": "remaining activity", "result": "5%"}
{"Compound": "CC(C)(O)[C@H]1CC[C@H](Nc2ccc3ncc(-c4cccc(C(F)(F)F)c4)n3n2)CC1", "observed": "enzyme activity", "action": "inhibitor", "concentration": "1 µM", "quantity": "remaining activity", "result": "103%"}
{"Compound": "Cn1cnc(Br)c1C1=CN(c2ncnc3[nH]cnc23)CCS1", "observed": "enzyme activity", "action": "inhibitor", "technique": "radiometric", "concentration": "2 µM", "quantity": "inhibition", "result": "92.8%"}
{"Compound": "CO[C@@H](C)c1c(Nc2ccc([C@@H](N(C)C(=O)C3CCS(=O)(=O)CC3)C(F)(F)F)cc2)cnc2cc(Cl)nn12", "observed": "cell-free assay", "technique": "competition with immobilised ligand", "concentration": "1 µM", "quantity": "remaining binding", "result": "84%"}
{"Compound": "O=c1cc(-c2cccc3c2Sc2ccccc2S3)oc(N2CCOCC2)c1", "observed": "enzyme activity", "action": "inhibitor", "concentration": "0.5 µM", "quantity": "remaining activity", "result": "113%"}
{"Compound": "COc1cc(Cl)c(C(=O)N[C@@H](CN[C@H]2CC[C@@H](N)CC2)Cc2ccc(C#N)cc2)cc1-c1ccc(CN[C@H](C)c2ccc(C)cc2)o1", "observed": "enzyme activity", "action": "inhibitor", "concentration": "1 µM", "quantity": "remaining activity", "result": "97%"}
{"Compound": "CN(C(=O)c1ccccc1)c1cc(N(C)c2ccc3c(c2)CCc2ccc(C(=O)NCCN4CCOCC4)cc2C3=O)ccc1F", "observed": "cell-free assay", "technique": "competition with immobilised ligand", "concentration": "1 µM", "quantity": "remaining binding", "result": "93%"}
{"Compound": "CC(C)(C)c1nc2c(s1)c1nc(N)ncc1c1ccc(NS(=O)(=O)c3c(F)cccc3F)c(F)c12", "observed": "enzyme activity", "action": "inhibitor", "technique": "radiometric", "concentration": "1 µM", "quantity": "remaining activity", "result": "82%"}
{"Compound": "CNC(=O)c1ccc(Nc2ncc(C(F)(F)F)c(NCc3nccnc3N(C)S(C)(=O)=O)n2)cc1", "observed": "cell-free assay", "technique": "competition with immobilised ligand", "concentration": "0.1 µM", "quantity": "remaining binding", "result": "95%"}
{"Compound": "CC/C(=N\\NC(=O)C(C)Nc1ccccc1)c1ccc(O)c(C)c1O (centres unmarked)", "observed": "enzyme activity", "action": "inhibitor", "concentration": "0.1 µM", "quantity": "inhibition", "result": "45.2%"}
{"Compound": "CS(=O)(=O)N1CCCC(NC(=O)[C@H](CCC2CCCCC2)NC(=O)c2ccc(CNc3ncnc4c3nnn4-c3ccccc3)cc2)C1 (some centres unmarked)", "observed": "cell-free assay", "technique": "competition with immobilised ligand", "concentration": "0.1 µM", "quantity": "remaining binding", "result": "100%"}
{"Compound": "CNC(=O)c1cc(Oc2ccc(NC(=O)Nc3ccc(Cl)c(C(F)(F)F)c3)cc2)ccn1", "observed": "enzyme activity", "action": "inhibitor", "concentration": "10 µM", "quantity": "inhibition", "result": "48%"}
{"Compound": "CNCc1ccccc1-c1csc([C@@H](C)Nc2nc(C)nc3cc(OC)c(OC)cc23)c1", "observed": "cell-free assay", "technique": "competition with immobilised ligand", "concentration": "1 µM", "quantity": "remaining binding", "result": "67%"}
{"Compound": "Cc1ccc(Nc2nccc(N(C)c3ccc4c(C)n(C)nc4c3)n2)cc1S(N)(=O)=O", "observed": "enzyme activity", "action": "inhibitor", "concentration": "0.3 µM", "quantity": "inhibition", "result": "61%"}
